# Rows were chosen to be rich in hits. Some 3.1% of all compounds tested hit in one or more screens of this group.
# ERAP1 HTS inh = inhibitors of human ERAP1 aminopeptidase. inhibition, % at 10.7 µM. 340,000 tested, 0.15% active. Q9NZ08. recombinant ERAP1, Leu-AMC fluorescence, 60 min. AID 652197;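 active means mean replicate inhibition of at least 30%, or all replicates individually reaching that 30% level; inactive means mean below 30% and not every replicate reaching it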;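 further: 0% = neutral control wells and 100% = L-leucinethiol positive control wells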
# SIRT5 block = sirtuin-5 (human) deacylase inhibition; Q9NXA8; Purified SirT5, succinyl-peptide AMC, trypsin-coupled fluorescence; inhibition, % at 15 µM; 330,000 tested, 1.1% active; in the data active means inhibition above about 15%
# Target sequence (Q9NXA8 whole entry, looked up): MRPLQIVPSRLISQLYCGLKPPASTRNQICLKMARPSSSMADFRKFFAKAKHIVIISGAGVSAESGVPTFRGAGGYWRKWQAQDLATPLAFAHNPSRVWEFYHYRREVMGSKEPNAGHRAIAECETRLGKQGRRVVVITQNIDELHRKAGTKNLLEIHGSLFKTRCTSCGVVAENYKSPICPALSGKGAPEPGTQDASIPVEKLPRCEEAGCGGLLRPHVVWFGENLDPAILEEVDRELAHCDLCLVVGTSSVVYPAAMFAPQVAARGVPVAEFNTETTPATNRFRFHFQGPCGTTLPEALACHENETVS
# CFTR F508del cor = CFTR F508del correction in bronchial cells; CFBE cells, YFP halide quenching; stimulated with forskolin plus potentiator P3; % fluorescence drop versus neutral controls; activity (quench increase), % at 7.58 µM; 350,000 tested, 0.36% active; AID 720511;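 active means mean added fluorescence quench of at least 8% versus neutral control, with both replicates also reaching 8%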;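 further: cells transiently co-express mutant CFTR-F508del with the halide-sensitive YFP; corrector assay measuring rescue of mutant channel to the surface after 24 h compound exposure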
# Ecoli rRNA inh = inhibits bacterial ribosomal RNA function over humanized ribosomes | AID 720706 | E. coli WT GFP vs humanized-ribosome RFP mutants, fluorescence, 24 h; stronger effect = lower value; DMSO median 0, no signal -100 | 350,000 tested, 1.6% active | GFP signal change (wild-type ribosome), % (test concentration not listed);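 active means significant combined selectivity score with lowered wild-type GFP, culture density cut under 30%, mutant RFP and density less affected; inactive means any of these conditions unmet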
# S100A4 inh HTS = inhibitors of human S100A4 binding to myosin IIA peptide; P26447; S100A4/TAMRA-MyoIIA peptide fluorescence polarization; inhibition, % at 10.7 µM; 360,000 tested, 0.14% active;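 active means mean inhibition of at least 70% across replicates, with every replicate also reaching that level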
# Target sequence (P26447 whole entry, looked up): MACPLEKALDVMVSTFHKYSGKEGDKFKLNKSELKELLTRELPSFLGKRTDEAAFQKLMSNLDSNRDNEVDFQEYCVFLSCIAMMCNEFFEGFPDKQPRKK
#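 Test system: S100A4 monomer protein. Medium: HEPES buffer with Ca2+, pH 7.2. Reagent: fluorescent myosin IIA peptide, 5 nM. Compound dosing: single-point compound testing. Timing: 5 min between mix addition and reading. Benchmarks: DMSO neutral and TFP positive wells.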
# Numbers without * were called inactive; nt = not tested or not shown.
SMILES,ERAP1 HTS inh,SIRT5 block,CFTR F508del cor,Ecoli rRNA inh,S100A4 inh HTS
CCC(=O)N1C[C@H](C)[C@@H](OC)CN(C)C(=O)c2cc(NC(=O)Nc3cccc(F)c3)ccc2OC[C@@H]1C,1,5,-2,-2,-2
CN(C)N1C(=O)CC(N2CCCCC2)C1=O (stereo not given),4,-5,2,-31*,0
O=C(N[C@@H]1CC[C@H](CC(=O)N2CCOCC2)O[C@@H]1CO)c1cccc(F)c1,0,0,-3,0,5
CC1(C(=O)NS(=O)(=O)c2ccc3c(c2)CCO3)CCN1C(=O)c1ccccc1CCc1ccccc1 (stereo not given),3,nt,0,-20*,0
C[C@@H]1CN([C@H](C)CO)C(=O)c2cc(NS(=O)(=O)c3ccc(F)cc3)ccc2O[C@H]1CN(C)S(=O)(=O)c1ccccc1,nt,nt,-1,-3,nt
CCOc1cc(C)cc2oc(=O)cc(-c3ccccc3)c12,-2,-2,2,-36*,-4
Cc1cc(=O)n(Cc2ccccc2)c2ccccc12,-5,-9,-2,-9,-8
COc1ccc(Cn2c(-c3ccc(C)cc3)c[n+]3ccccc23)cc1,7,-5,0,-34*,2
CCN(CC)c1ccc(/C=N/NC(=O)c2ccco2)c(O)c1,3,1,35*,-39*,13
COc1ccccc1/C=C/C=O,0,0,-1,nt,0
COc1cccc(C(=O)NCCN2C(=O)S/C(=C/c3cccs3)C2=O)c1OC,5,0,-4,-39*,0
C[C@H]1CN([C@@H](C)CO)C(=O)Cc2cc(NS(=O)(=O)c3ccccc3)ccc2O[C@@H]1CN(C)C(=O)NC1CCCCC1,-2,0,0,7,11
CC(Oc1ccccc1Cl)C(=O)Nc1ccc(S(=O)(=O)Nc2nccs2)cc1 (stereo not given),-2,6,8.7*,-45,-19
C[C@H](CO)N1C[C@H](C)[C@@H](CN(C)S(=O)(=O)c2ccccc2F)Oc2cc(C#Cc3cccc(F)c3)ccc2S1(=O)=O,5,1,2,7,4
OC1CCN(c2c3c(nc4cc(-c5cccc(F)c5)nn24)CCCC3)CC1,0,-4,4,-19*,-21
CC(=O)Nc1ccc2c(c1)C(=Nc1ccccc1)c1ccccc1-2,-6,0,1,-5,6
C[C@@H]1CN([C@@H](C)CO)C(=O)Cc2cc(NS(=O)(=O)c3ccc(F)cc3)ccc2O[C@@H]1CN(C)C(=O)NC1CCCCC1,0,19*,-1,3,1
COc1cc(/C=C2/C(C)=C(C#N)c3nc(N)c(C#N)c(C)c32)ccc1OCC(=O)O,1,9,1,17,-25
CCCNC(=O)Nc1ccc2c(c1)C(=O)N(C)[C@@H]1CC[C@H](CC(=O)NCCCN(C)C)O[C@@H]1CO2,1,-3,-1,1,3
O=C(COc1ccc([N+](=O)[O-])cc1)NNC(=O)Nc1ccc([N+](=O)[O-])cc1,-8,-1,0,-19*,1
CC(C)Cc1ccc(S(=O)(=O)Nc2ccc3[nH]c(=O)[nH]c3c2)cc1,0,-2,-2,-25*,-5
C=CCOC(=O)[C@H]1[C@@H]2C(=O)O[C@@H](c3ccccc3)[C@@H](c3ccccc3)N2[C@@H](c2ccc(OCCOC(=O)[C@H]3C[C@H]4C(=O)N[C@@H](CC(C)C)C(=O)N4[C@H]3c3cccc(OCCO)c3)cc2)[C@]12C(=O)Nc1ccccc12,0,15,-4,nt,0
N#CC(CCc1ccc([N+](=O)[O-])cc1)(CCc1ccc([N+](=O)[O-])cc1)C(N)=O,0,nt,2,-19*,10
C[C@H](CO)N1C[C@H](C)[C@@H](CN(C)C(=O)c2ccccc2)OCCCC[C@H](C)Oc2ccc(NS(=O)(=O)c3ccc(Cl)cc3)cc2C1=O,3,3,-1,4,5
O=C1c2ccccc2C(c2nnnn2Cc2ccccc2)N1CCOc1ccccc1 (stereo not given),nt,-2,-4,-17,0
SMILES,ERAP1 HTS inh,SIRT5 block,CFTR F508del cor,Ecoli rRNA inh,S100A4 inh HTS
COc1cc(/C=C/C(=O)O)cc(S(=O)(=O)Nc2cc(S(=O)(=O)N3CCCCC3)ccc2Cl)c1OC,-1,nt,0,2,-3
O=C(O)[C@H]1[C@H](CO)[C@H]2Cn3c(ccc(-c4ccccc4F)c3=O)[C@H]2N1C(=O)c1cnccn1,2,0,nt,4,58
Cc1cc2c(c(=O)o1)C(CCC1CCCCC1)C(C#N)=C(N)O2 (stereo not given),-1,-2,0,-21*,-18
Cc1cccc(OCc2nnc(SCC(=O)Nc3nccs3)o2)c1,-1,1,-2,-41*,0
O=C(Nc1cccc([N+](=O)[O-])c1)Nc1cccc([N+](=O)[O-])c1,1,-8,nt,-18*,-9
Cc1noc(NS(=O)(=O)c2ccc(N/C=C\C(=O)c3ccccc3)cc2)c1C,4,1,12*,-13,0
O=C(O)C[C@H]1C[C@@H]2c3cc(NS(=O)(=O)c4ccc(F)cc4)ccc3O[C@@H]2[C@@H](CO)O1,0,-3,0,0,7
Cc1ccc(S(=O)(=O)N(C)C[C@@H]2Oc3ccc(NC(=O)Cc4cn(C)c5ccccc45)cc3C(=O)N([C@H](C)CO)C[C@H]2C)cc1,1,4,1,-2,-40
O=C(CN1CCOCC1)NCC[C@@H]1CC[C@H](NC(=O)Nc2ccc(C(F)(F)F)cc2)[C@H](CO)O1,-2,6,-1,-5,-6
CSCc1ccc(C(=O)OCc2nc3ccccc3s2)o1,0,nt,0,-16*,-7
CCNC(=O)C[C@H]1CC[C@@H]2[C@H](COC[C@H](O)CN2C(=O)c2cc(Cl)cc(Cl)c2)O1,nt,nt,1,1,nt
C[C@@H]1CN([C@@H](C)CO)C(=O)c2cc(NC(=O)c3ccncc3)ccc2O[C@@H](C)CCCCO[C@H]1CN(C)Cc1ccc(C(F)(F)F)cc1,-1,15,2,3,1
O=C(O)c1ccc(N2C(=O)C3C4c5ccccc5C(Br)(c5ccccc54)C3C2=O)cc1 (stereo not given),5,0,-2,-36*,-4
Cc1ccc(C(CC(=O)N2CCCC2)c2ccccc2)c(O)c1 (stereo not given),1,-3,-4,-26*,-3
C[C@H]1CN([C@@H](C)CO)C(=O)Cc2cc(NC(=O)c3ccncc3)ccc2O[C@H]1CN(C)C(=O)Nc1cccc2ccccc12,-4,-4,-2,0,-18
N#C[C@H]1[C@H](c2ccc(C#Cc3cccnc3)cc2)[C@@H](CO)N1C(=O)NC1CCCC1,nt,nt,nt,-5,nt
COc1ccc(CN(C)C(C)C(=O)Nc2ccc(S(=O)(=O)N3CCOCC3)cc2)c(OC)c1 (stereo not given),-2,17*,0,7,-3
O=C(c1ccccc1)N1C[C@H]2[C@@H](c3ccccc31)[C@H](CO)N2S(=O)(=O)c1ccccc1,2,-1,-1,-4,16
Cc1ccc(C(C)(c2ccc(N)cc2)c2ccc(N)cc2)cc1,4,3,1,-39*,-1
Cc1cc(C)c(NC(=O)CNC(=O)COC(=O)/C=C/c2cccs2)c(C)c1,2,0,-2,10,84*
O=C(/C=C/c1ccccc1Cl)NCCc1ccccc1,-7,-2,0,-26*,-5
CCN(Cc1nc2cc(Cl)ccc2c(=O)[nH]1)C(=O)c1nn(C)c(=O)c2ccccc12,63*,1,1,12,-12

# Bioassay records as filed in PubChem.
